Screens (PubChem BioAssay)
SENP6 inh – SENP6 protease inhibitors, primary screen, biochemical, luminescence, uHTS. AID 2599, 2010. Sentrin-specific protease 6 (Homo sapiens), Q9GZR1. 1.8% of 330,000 active. Recombinant SENP6 catalytic domain, aminoluciferin luminescence. inhibition, % at 10 µM;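 active means inhibition above about 50% at the single tested dose, limit read from the data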;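 further: plate controls were DMSO wells with enzyme for no effect and DMSO wells lacking enzyme for full effect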
SENP1 FRET inh – human SENP1 catalytic domain inhibitors, primary screen, biochemical, FRET, uHTS; recombinant SENP1 catalytic domain, CyPet-SUMO1-YPet FRET cleavage; inhibition, % at 10 µM; 0.21% of 360,000 active;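 active means inhibition at least 30% at 10 µM, raw YFP signal under a set limit, fluorescence ratio 0.5 to 1.5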;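 further: 0% = enzyme with DMSO and 100% = no enzyme wells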
Target sequence (Q9P0U3 419-644 limits assumed): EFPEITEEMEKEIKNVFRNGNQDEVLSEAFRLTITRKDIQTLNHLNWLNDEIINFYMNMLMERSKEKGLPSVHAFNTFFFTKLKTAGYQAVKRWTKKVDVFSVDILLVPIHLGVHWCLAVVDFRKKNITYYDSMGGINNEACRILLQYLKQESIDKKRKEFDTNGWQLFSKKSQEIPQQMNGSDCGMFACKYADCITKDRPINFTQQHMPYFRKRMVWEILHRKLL
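System: Recombinant human SENP1 catalytic domain, His6-tagged | Incubation: Enzyme reaction for 50 min at room temperature, dark | Medium: Tris pH 8 with BME, BSA, NP40 and catalase | Also added: 25 nM SUMO1 FRET substrate | Compound: 10 µM single point, 0.5% DMSO | Measured by: FRET fluorescence in CFP and YFP emission channels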
SENP8 block-1 – SENP8 protease inhibitors, primary screen, biochemical, luminescence. Sentrin-specific protease 8 (Homo sapiens), Q96LD8. purified SENP8, Z-RLRGG-aminoluciferin cleavage. inhibition, % at 10 µM. 1.2% of 330,000 active. AID 2540, 2010; in the data active means inhibition above about 50%
SENP8 block-2 – human SENP8 protease inhibitors, primary screen, biochemical, fluorescence, Nedd8 protein substrate, uHTS | Sentrin-specific protease 8 (Homo sapiens), Q96LD8 | recombinant SENP8 | inhibition, % at 20 µM | 0.64% of 360,000 active | AID 602440, 2012; in the data active means inhibition mostly above about 40%, no sharp cut-off; inactive means mostly below about 27%
SENP7 block – SENP7 protease inhibitors, primary screen, biochemical, luminescence, uHTS. 1.5% of 330,000 active. recombinant SENP7, Z-RLRGG-aminoluciferin luminescence, 40 min. inhibition, % at 5 µM. AID 434973, 2010;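 active means inhibition above about 50% at the single test dose, limit read from the data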;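 further: plate controls were DMSO with enzyme for no effect and no enzyme buffer wells for full effect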
Target sequence (Q9BQF6 706-1050 limits assumed): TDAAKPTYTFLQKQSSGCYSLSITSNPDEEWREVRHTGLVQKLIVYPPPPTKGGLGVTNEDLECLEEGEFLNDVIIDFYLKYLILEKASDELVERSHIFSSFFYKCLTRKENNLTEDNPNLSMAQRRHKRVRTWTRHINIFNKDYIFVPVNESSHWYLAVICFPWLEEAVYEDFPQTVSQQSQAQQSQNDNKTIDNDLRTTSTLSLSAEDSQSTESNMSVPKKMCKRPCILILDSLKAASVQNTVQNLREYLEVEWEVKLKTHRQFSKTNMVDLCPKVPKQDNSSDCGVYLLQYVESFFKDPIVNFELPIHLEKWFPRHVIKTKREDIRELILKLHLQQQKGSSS
Platelet DG rel – inhibitors of platelet dense granule secretion, primary screen, cell-based, MLPCN, human platelets; inhibition, %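 (compounds screened at 7.5 µM in platelet-rich plasma)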; human platelet-rich plasma, SFLLRN dense granule ATP release, luminescence; 0.22% of 300,000 active;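 active means mean replicate score, as percent of positive control, at or above 50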
SENP8 confirm – SENP8 protease inhibitors, retest, confirmation, biochemical, luminescence, single concentration. inhibition, % at 12.5 µM. shares compounds with SENP7 block. AID 488912, 2010. 40% of 6,200 active. Recombinant SENP8, Z-RLRGG-aminoluciferin luminescence, 60 min;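 active means mean inhibition across replicates above about 50%, limit read from the data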
SENP6 confirm – SENP6 protease inhibitors, confirmation, biochemical, luminescence, single concentration; shares compounds with SENP7 block; recombinant SENP6, Z-RLRGG-aminoluciferin luminescence; inhibition, % at 12.5 µM; 58% of 6,200 active; AID 488915, 2010
SENP7 conf – SENP7 protease inhibitors, retest, confirmation, biochemical, luminescence, single concentration | recombinant SENP7, Z-RLRGG-aminoluciferin luminescence, 40 min | shares compounds with SENP7 block | 69% of 6,200 active | AID 488917, 2010 | inhibition, % at 12.5 µM
Casp3 select – caspase-3 protease inhibitors, confirmation, selectivity assay for SENP inhibitor project, biochemical, single concentration; shares compounds with SENP7 block; purified caspase-3, Z-DEVD-aminoluciferin luminescence, 60 min; inhibition, % at 12.5 µM; 60% of 6,200 active; AID 488918, 2010;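 active means mean inhibition above about 50%, limit read from the data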;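 further: plate controls were enzyme with DMSO for no effect and wells without caspase-3 for full effect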
SENP luc ctr – luminescence interference (SENP counter-screen). shares compounds with SENP7 block. Pre-incubated SENP8/Z-RLRGG-aminoluciferin, luciferase luminescence interference. inhibition, % at 12.5 µM. 39% of 6,200 active;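 active means mean inhibition above about 50% when retested at one dose, limit read from the data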;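 further: plate controls were DMSO wells with completed reaction for no effect and substrate without enzyme for full effect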
* marks the source's active call; other numbers are inactive results; x = no result shown; ! = repeats disagree. In the library only some 2.6% were active in any assay of this set; here they are far more common.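 How the source made its calls, unless noted: active means mean inhibition above about 50% in the one-dose retest (limit read from the data); inactive means the rest.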

SMILES | SENP6 inh | SENP1 FRET inh | SENP8 block-1 | SENP8 block-2 | SENP7 block | Platelet DG rel | SENP8 confirm | SENP6 confirm | SENP7 conf | Casp3 select | SENP luc ctr
COc1ccc(Cc2c(-c3ccccc3)nc3ccc(Br)cn23)c(C)c1 | x | -3 | x | -68 | x | x | x | x | x | x | x
CCOc1ccc(NC(=S)Nc2ccc(OCC)cc2)cc1 | -13 | 1 | -10 | 6 | -6 | 4 | x | x | x | x | x
COC(=O)[C@H](Cc1ccccc1)[C@@H](C)OS(N)(=O)=O | -20 | 2 | -8 | 7 | -14 | 0 | x | x | x | x | x
COc1cc(/C=C2\SC(=S)N(NC(C)=O)C2=O)ccc1OC(=O)c1ccco1 | 14 | 20 | 21 | 22 | -13 | x | x | x | x | x | x
COc1ccccc1/C=C1/C(=O)N(c2ccccc2)N=C1C | 14 | 0 | -3 | 31 | 60* | 2 | -5 | 2 | -10 | 1 | 2
CCN(C(=O)COC(=O)Cn1c(C)csc1=O)c1c(N)n(Cc2ccccc2)c(=O)[nH]c1=O | 3 | 0 | 9 | 3 | 2 | x | x | x | x | x | x
Cc1cc(C)nc(NC(=O)/C=C/c2ccc3c(c2)OCO3)c1 | 86* | -1 | 71* | -255 | 90* | 8 | 12 | 73* | 100* | 88* | 52*
CN(C)C=Nc1ccccc1C1C=NNC1=O (stereo not drawn) | 3 | x | 1 | x | 5 | 3 | x | x | x | x | x
CCc1ccc2c(COC(=O)C3CSC4(C)CCC(=O)N34)cc(=O)oc2c1 (stereo not drawn) | 3 | 1 | 1 | -4 | 3 | x | x | x | x | x | x
CSc1cccc(NC(=O)c2[nH]c(C)c(C(C)=O)c2C)c1 | 18 | 0 | -2 | 2 | 13 | -1 | x | x | x | x | x
O=c1cc(Cl)[nH]c(=O)n1CCNc1ncc(C(F)(F)F)cc1Cl | 58* | -107 | 33 | -40 | 10 | 11 | 52* | 49 | 77* | 73* | 10
Fc1cccc2sc(Nc3nnc(-c4ccccc4)o3)nc12 | 85* | -35 | 63* | -315 | 45 | 10 | 8 | 7 | 1 | 60* | 3
CCCOc1ccc(CNC(=O)c2ccc3nc(N4CCOCC4)sc3c2)cc1 | 8 | 0 | -1 | 10 | -1 | 15 | x | x | x | x | x
COC(=O)N1CCN(c2ccc(Cl)c(Cl)c2)CC1 | -8 | 2 | -5 | 19 | 3 | -2 | x | x | x | x | x
COc1cccc(NC(=O)c2ncc(Cl)c(Cl)c2Cl)c1 | 70* | 2 | 87* | 17 | 90* | 5 | 49 | 89* | 101* | 91* | 18
Nc1ncccc1OCc1ccc(Cl)c(Cl)c1 | 75* | 1 | 70* | 31 | 81* | -3 | 79* | 79* | 94* | 75* | 81*
Cc1ccc(C(=O)Nc2ccc3c(c2)OCO3)o1 | 50* | -2 | 1 | 17 | 32 | x | 26 | 21 | 67* | 77* | 52*
O=C(Nc1ccc(F)c(Cl)c1)c1ccc2c(=O)n3c(nc2c1)CCCCC3 | 76* | 0 | 28 | 17 | 69* | -6 | 14 | 60* | 91* | 62* | 13
Nc1cccc(-c2nc3ccc(N)cc3s2)c1 | 97* | -78 | 94* | -403 | 98* | 76* | 98* | 98* | 102* | 97* | 96*
CN=C1S/C(=C\c2ccc(Cl)cc2)C(=O)N1C | 37 | 2 | 28 | 3 | 18 | -1 | x | x | x | x | x
CC(=O)c1cc2c(=O)c3cc(C)ccc3oc2nc1C | 75* | 1 | 64* | -144 | 64* | -8 | 44 | 23 | 50 | 56* | 10
CCOc1ccc(NC(=O)Nc2cccs2)cc1 | 27 | 1 | 67* | 27 | 73* | 23 | -18 | 72* | 95* | 85* | 82*
COc1ccc(/C=N/NC(=O)c2[nH]ncc2Br)c(OC)c1 | 82* | 4 | 75* | -28 | 87* | 20 | 80* | 81* | 97* | 93* | 9
Cn1c(-c2ccc3c(c2)OCO3)cc(=O)c2ccccc21 | -13 | 0 | -9 | 8 | 0 | -3 | x | x | x | x | x
COc1ccccc1N1CCN(/N=C/c2ccc([N+](=O)[O-])cc2)CC1 | 68* | -2 | 54* | 34 | 64* | 1 | 16 | 13 | 91* | 48 | 6
SMILES | SENP6 inh | SENP1 FRET inh | SENP8 block-1 | SENP8 block-2 | SENP7 block | Platelet DG rel | SENP8 confirm | SENP6 confirm | SENP7 conf | Casp3 select | SENP luc ctr
Fc1ccccc1-c1nc(-c2ccccc2)no1 | 98* | 0 | 95* | 11 | 99* | 16 | 36 | 97* | 102* | 90* | 29
O=S(=O)(Nc1nc2ccccc2nc1NCC1CCCO1)c1cccc(Cl)c1 (stereo not drawn) | 0 | -20 | 4 | -476 | -7 | 9 | x | x | x | x | x
COc1ccc2occ(C(=O)c3cccs3)c2c1 | 69* | 2 | 30 | 9 | 52* | 0 | 56* | 58* | 84* | 52* | 62*
CC(OC(=O)CCN=C1NS(=O)(=O)c2ccccc21)C(=O)c1ccccc1 (stereo not drawn) | 2 | 2 | -7 | 8 | 1 | 5 | x | x | x | x | x
O=C(c1ccc(S(=O)(=O)N2CCCC2)cc1)N(c1ccccc1)C1C=CS(=O)(=O)C1 (stereo not drawn) | 63* | -1 | 0 | 3 | 2 | -4 | 6 | 6 | 5 | 0 | 2
Cc1cc(-c2nnc(CSc3nnc(NC(=O)c4ccc(C(C)(C)C)cc4)s3)o2)ccc1[N+](=O)[O-] | 2 | 3 | 5 | 20 | 10 | -2 | x | x | x | x | x
